Assay results pooled from the literature.
Target: Serine/threonine-protein kinase ULK1 (ULK1, Homo sapiens, UniProt O75385)
Effect on: enzyme activity
Mode: inhibitor
Residues used in one study (O75385 1-1050): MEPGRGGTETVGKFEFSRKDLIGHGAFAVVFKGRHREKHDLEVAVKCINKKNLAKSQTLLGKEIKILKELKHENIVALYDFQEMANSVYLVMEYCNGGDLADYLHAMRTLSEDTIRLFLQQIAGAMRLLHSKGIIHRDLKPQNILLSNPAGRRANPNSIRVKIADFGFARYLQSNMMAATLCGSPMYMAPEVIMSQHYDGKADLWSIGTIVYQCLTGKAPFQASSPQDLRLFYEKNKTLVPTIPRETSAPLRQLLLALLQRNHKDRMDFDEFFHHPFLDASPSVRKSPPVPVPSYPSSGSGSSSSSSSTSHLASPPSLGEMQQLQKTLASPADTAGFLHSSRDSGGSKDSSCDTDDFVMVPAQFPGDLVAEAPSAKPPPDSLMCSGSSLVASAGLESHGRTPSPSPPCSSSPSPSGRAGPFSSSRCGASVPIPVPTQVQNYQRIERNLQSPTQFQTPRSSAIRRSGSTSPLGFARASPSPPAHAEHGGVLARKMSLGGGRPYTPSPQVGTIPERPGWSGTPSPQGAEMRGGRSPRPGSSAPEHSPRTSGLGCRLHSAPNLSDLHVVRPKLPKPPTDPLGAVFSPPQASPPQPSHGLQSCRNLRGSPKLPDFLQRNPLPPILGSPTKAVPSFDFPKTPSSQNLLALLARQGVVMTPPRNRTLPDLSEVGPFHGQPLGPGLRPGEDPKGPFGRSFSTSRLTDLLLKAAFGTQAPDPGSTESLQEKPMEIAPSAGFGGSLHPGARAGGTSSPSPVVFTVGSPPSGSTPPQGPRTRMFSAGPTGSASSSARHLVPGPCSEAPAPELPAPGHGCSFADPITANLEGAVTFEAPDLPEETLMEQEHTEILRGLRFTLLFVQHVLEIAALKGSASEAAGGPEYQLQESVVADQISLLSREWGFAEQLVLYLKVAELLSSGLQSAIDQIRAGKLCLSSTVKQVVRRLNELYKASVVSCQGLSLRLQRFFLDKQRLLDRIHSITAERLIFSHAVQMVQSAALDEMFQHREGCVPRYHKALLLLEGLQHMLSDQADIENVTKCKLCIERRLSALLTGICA

With `Cc1nn(CC(F)(F)F)cc1Nc1nccc(NCc2ccc(S(N)(=O)=O)cc2)n1` the remaining activity was 99% (radiometric; 1 µM).
`Cc1ccc(C(=O)Nc2ccc(CN3CCN(C)CC3)c(C(F)(F)F)c2)cc1C#Cc1cnc2cccnn12` has a remaining activity of 76% (23.5 nM).
`Cc1sc(C(=O)NC2COC2)cc1-n1cc(NC(=O)Nc2c(F)cccc2Cl)cn1` has a remaining activity of 77.3% (10 µM).
`COc1cc(Nc2cnc(C#N)c(O[C@H](C)CN(C)C)n2)ncc1-c1cnn(C)c1` has a remaining activity of 60% (radiometric; 1 µM).
`O=C(NCCCNc1nc(Nc2cccc(NC(=O)N3CCCC3)c2)ncc1C1CC1)C1CCC1` has a remaining activity of 17% (radiometric; 1 µM).
With `O=C(Nc1cnn(-c2csc(C(=O)NC3COC3)c2)c1)Nc1c(F)cccc1Cl` the remaining activity was 93.9% (5 µM).
The remaining activity of `COc1cc(Cl)c(C(=O)N[C@@H](CN[C@H]2CC[C@@H](N)CC2)Cc2ccc(C#N)cc2)cc1-c1ccc(CN[C@H](C)c2ccc(C)cc2)o1` is reported as 95% (1 µM).
The remaining activity of `CC(C)(O)[C@H]1CC[C@H](Nc2ccc3ncc(-c4cccc(C(F)(F)F)c4)n3n2)CC1` is reported as 96.2% (1 µM).
